The text below walks through data of ChEMBL document CHEMBL1133591, “Potent derivatives of glucagon-like peptide-1 with pharmacokinetic properties suitable for once daily administration” (J Med Chem, 2000).

A short description of data set [1]: Plasma half life was determined in pigs. In kind it is ADME, organism-based, Sus scrofa. To be noted: pig. The method, boiled down:
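Landrace × Duroc × Yorkshire pigs, 25–50 kg, two per compound; single sc dose, 0.5 nmol/kg for analogues, 15 nmol/kg for GLP-1. Jugular catheter blood at 0–72 h, extra early samples for GLP-1; EDTA/aprotinin/bacitracin-stabilized plasma. Unextracted plasma assayed by N-terminal-specific GLP-1 radioimmunoassay against spiked pig-plasma calibrators; half-life calculated per pig, reported as mean ± SD.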

The target in data set [2] is Glucagon-like peptide 1 receptor (Homo sapiens, UniProt P43220). As to the kind of experiment: Potency measured using recombinant human GLP-1 receptor expressed in Baby Hamster Kidney (BHK)cells. In kind it is cell-based.

Numbered stars: 1 amine (or outer) side, 2 acyl side, 3 side chain; on linkers, the order of the positions; unused ones are H or OH. Square brackets hold non-standard residues; d marks the D form. Side chains are listed from the residue outwards. Peptide text beside a SMILES is read from it. * marks the point of attachment. ξ: configuration not given here. ξγGlu = O=C(O)C(CCC(=O)[*:2])N[*:1]; Palmitoyl = CCCCCCCCCCCCCCCC(=O)*; ξK = NCCCCC(N)C(=O)O

Sequence of Glucagon-like peptide 1 receptor (P43220 whole entry): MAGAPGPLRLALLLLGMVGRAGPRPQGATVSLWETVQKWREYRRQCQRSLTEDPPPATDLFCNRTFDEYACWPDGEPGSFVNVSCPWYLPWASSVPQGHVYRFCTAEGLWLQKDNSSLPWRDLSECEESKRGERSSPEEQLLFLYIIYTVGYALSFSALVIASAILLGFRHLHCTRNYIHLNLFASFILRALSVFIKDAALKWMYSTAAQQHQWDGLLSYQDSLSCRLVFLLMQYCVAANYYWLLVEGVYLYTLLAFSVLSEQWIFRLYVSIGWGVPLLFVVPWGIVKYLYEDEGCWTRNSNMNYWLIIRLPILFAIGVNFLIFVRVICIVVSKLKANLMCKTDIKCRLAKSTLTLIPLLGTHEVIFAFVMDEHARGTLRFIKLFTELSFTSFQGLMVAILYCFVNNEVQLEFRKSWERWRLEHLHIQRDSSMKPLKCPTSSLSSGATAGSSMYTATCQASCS

Take `CCCCCCCCCCCCCCCC(=O)NC(CCC(=O)NCCCCC(NC(=O)[C@H](CCC(=O)O)NC(=O)[C@H](CCCN=C(N)N)NC(=O)CNC(=O)[C@H](CCCN=C(N)N)NC(=O)[C@@H](NC(=O)[C@H](CC(C)C)NC(=O)[C@H](Cc1c[nH]c2ccccc12)NC(=O)[C@H](C)NC(=O)[C@@H](NC(=O)[C@H](Cc1ccccc1)NC(=O)[C@H](CCC(=O)O)NC(=O)[C@H](CCCN=C(N)N)NC(=O)[C@H](C)NC(=O)[C@H](C)NC(=O)[C@H](CCC(N)=O)NC(=O)CNC(=O)[C@H](CCC(=O)O)NC(=O)[C@H](CC(C)C)NC(=O)[C@H](Cc1ccc(O)cc1)NC(=O)[C@H](CO)NC(=O)[C@H](CO)NC(=O)[C@@H](NC(=O)[C@H](CC(=O)O)NC(=O)[C@H](CO)NC(=O)[C@@H](NC(=O)[C@H](Cc1ccccc1)NC(=O)[C@@H](NC(=O)CNC(=O)[C@H](CCC(=O)O)NC(=O)CNC(=O)[C@@H](N)Cc1c[nH]cn1)[C@@H](C)O)[C@@H](C)O)C(C)C)[C@@H](C)CC)C(C)C)C(=O)O)C(=O)O` (some centres not stated) (H-HGEGTFTSDVSSYLEGQAAREFIAWLVRGRE[ξK]([ξγGlu-Palmitoyl])-OH): in data set [1], the half-life – broadly, how long it takes for the measured level to halve – was 11 h. Also, the EC50 (in general, the concentration at which the effect is half-maximal) in data set [2] came to 0.135 nM.
